Columns and labels:
A549 = assay: Growth inhibition of human A549 cells after 48 hrs by MTT assay; type: functional, cell-based; settings: A549, 48 h
In short: (§1)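 Cells seeded at 8000/well, treated 24 h later in duplicate with a range of concentrations (DMSO stock 10 g/L diluted in fresh medium), 48 h at 37 °C, 5% CO2. MTT (5 mg/ml in PBS) added for 4 h, formazan dissolved in DMSO, absorbance read at 570 nm. IC50 is the concentration giving 50% survival.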

[1] = Growth inhibition of human QGY7701 cells after 48 hrs by MTT assay; type: functional; settings: QGY7701, 48 h; in short: as §1
Huh-7 = assay: Growth inhibition of human HuH7 cells after 48 hrs by MTT assay; type: functional, cell-based; settings: Huh-7, 48 h; in short: as §1
[2] = Cytotoxicity against human HepG2(2.2.15) cells compound treated for 48 hrs followed by incubation for 9 days by MTT assay; type: cell-based
In short: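 HepG2 2.2.15 cells kept 48 h in plates before adding compounds (DMSO stocks serially diluted in medium), then incubated at 37 °C for 9 days. Media-only wells as blank. MTT (5 g/L) added 4 h before lysis in 10% SDS/50% DMF, pH 7.2; OD at 570 nm gives percent cell death; CC50 derived.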

Hepatitis B virus [3] = assay: Antiviral activity against HBV infected in human HepG2(2.2.15) cells assessed as inhibition of HBsAg production after 9 days by ELISA; type: functional, organism-based; settings: HepG2 2.2.15, 216 h
In short: (§2)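 HepG2 2.2.15 cells (HBV-producing) given a range of compound concentrations for nine days; culture supernatants collected and HBsAg or HBeAg levels measured by ELISA. IC50 taken as the concentration giving 50% inhibition of antigen level.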

[4] = Growth inhibition of human L02 cells after 48 hrs by MTT assay; type: functional, cell-based; settings: L02, 48 h; in short: as §1
HeLa = assay: Growth inhibition of human HeLa cells after 48 hrs by MTT assay; type: functional, cell-based; in short: as §1
Hepatitis B virus [5] = assay: Antiviral activity against HBV infected in human HepG2(2.2.15) cells assessed as inhibition of HBeAg production after 9 days by ELISA; type: functional, organism-based; settings: HepG2 2.2.15, 216 h; in short: as §2
Hepatitis B virus [6] = assay: Antiviral activity against HBV infected in human HepG2(2.2.15) cells assessed as inhibition of viral replication after 9 days by fluorescence PCR method; type: functional, organism-based; settings: HepG2 2.2.15, 216 h
In short: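 HepG2 2.2.15 cells given a range of compound concentrations for nine days; HBV DNA quantified by fluorescence PCR. IC50 taken as the concentration giving 50% inhibition of HBV DNA replication.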

[7] = Selectivity index, ratio of CC50 for human HepG2(2.2.15) cells to IC50 for HBV infected in human HepG2(2.2.15) cells assessed as inhibition of viral replication; type: functional
In short: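 Selectivity index calculated as CC50 in HepG2 2.2.15 cells (MTT, 9-day exposure) divided by IC50 for HBV DNA reduction measured by fluorescence PCR after 9 days.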

[8] = Selectivity index, ratio of CC50 for human HepG2(2.2.15) cells to IC50 for HBV infected in human HepG2(2.2.15) cells assessed as inhibition of HBeAg production; type: functional
In short: (§3)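 Selectivity index calculated as CC50 in HepG2 2.2.15 cells (MTT, 9-day exposure) divided by IC50 for HBeAg or HBsAg reduction (ELISA of 9-day supernatants).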

[9] = Selectivity index, ratio of CC50 for human HepG2(2.2.15) cells to IC50 for HBV infected in human HepG2(2.2.15) cells assessed as inhibition of HBsAg production; type: functional; in short: as §3

Row | Structure (SMILES) | IC50 (A549) | IC50 [1] | IC50 (Huh-7) | CC50 at 48 h [2] | IC50 (Hepatitis B virus [3]) | IC50 [4] | IC50 (HeLa) | IC50 (Hepatitis B virus [5]) | IC50 (Hepatitis B virus [6]) | Ratio CC50/IC50 [7] | Ratio CC50/IC50 [8] | Ratio CC50/IC50 [9]
1 | COc1ccc2c(=O)c(/C=C/C(=O)Nc3ccc(F)cc3)coc2c1 | 26.8 µM | > 100 µM | 33.9 µM | 743 µM | > 100 µM | > 200 µM | 9.68 µM | > 100 µM | > 100 µM | – | – | –
2 | O=C(/C=C/c1coc2cc(O)ccc2c1=O)NCc1ccc(F)cc1F | 6.61 µM | > 100 µM | > 100 µM | 470 µM | 14.5 µM | > 200 µM | > 100 µM | 12.3 µM | 23.3 µM | 20.16 | 38.05 | 32.34
3 | COc1ccc2c(=O)c(/C=C/C(=O)Nc3ccc(C)cc3)coc2c1 | 17.5 µM | 39.3 µM | > 100 µM | 979 µM | > 100 µM | > 200 µM | 24.1 µM | > 100 µM | 28.2 µM | 34.69 | – | –
4 | COc1ccc2c(=O)c(/C=C/C(=O)Nc3ccccc3Cl)coc2c1 | 29.9 µM | 23 µM | 58.4 µM | 1010 µM | > 100 µM | > 200 µM | 22.4 µM | > 100 µM | > 100 µM | – | – | –
5 | O=c1[nH]cc(F)c(=O)[nH]1 [FLUOROURACIL] | – | – | 15.8 µM | – | – | – | – | – | – | – | – | –
6 | COc1ccc2c(=O)c(/C=C/C(=O)NCCc3cccc(F)c3)coc2c1 | 9.77 µM | 23.4 µM | 8.96 µM | 1030 µM | > 100 µM | > 200 µM | 15.3 µM | > 100 µM | > 100 µM | – | – | –
7 | Cc1ccccc1NC(=O)/C=C/c1coc2cc(O)ccc2c1=O | > 100 µM | 9.32 µM | 11.1 µM | 374 µM | > 100 µM | > 200 µM | 8.67 µM | > 100 µM | > 100 µM | – | – | –
8 | COc1ccc2c(=O)c(/C=C/C(=O)NCc3ccc(C)cc3)coc2c1 | > 100 µM | 10.2 µM | 14.3 µM | 257 µM | 82.6 µM | > 200 µM | > 100 µM | > 100 µM | 53.5 µM | 4.81 | – | 3.11
9 | COc1ccc2c(=O)c(/C=C/C(=O)NCc3cccc(F)c3)coc2c1 | 26.9 µM | 28.6 µM | 10.1 µM | 475 µM | 83.8 µM | > 200 µM | 17.6 µM | > 100 µM | 75.4 µM | 6.3 | – | 5.67
10 | COc1ccc2c(=O)c(/C=C/C(=O)NCCc3ccccc3F)coc2c1 | 10.3 µM | 81.7 µM | > 100 µM | 457 µM | 47.9 µM | > 200 µM | 12.2 µM | > 100 µM | > 100 µM | – | – | 9.55
11 | CCOc1ccc(NC(=O)/C=C/c2coc3cc(OC)ccc3c2=O)cc1 | > 100 µM | > 100 µM | 3.23 µM | 460 µM | > 100 µM | > 200 µM | > 100 µM | > 100 µM | > 100 µM | – | – | –
12 | O=C(/C=C/c1coc2cc(O)ccc2c1=O)NCc1ccc(F)cc1 | > 100 µM | > 100 µM | > 100 µM | 357 µM | > 100 µM | > 200 µM | > 100 µM | > 100 µM | 33.5 µM | 10.68 | – | –
13 | COc1ccc2c(=O)c(/C=C/C(=O)Nc3cccc(C)c3)coc2c1 | > 100 µM | > 100 µM | 15.5 µM | 554 µM | > 100 µM | > 200 µM | > 100 µM | > 100 µM | 34.9 µM | 15.85 | – | –
